According to ChEMBL document CHEMBL2057098, “Novel 1,2,4-triazolo[1,5-a]pyridines and their fused ring systems attenuate oxidative stress and prolong lifespan of Caenorhabiditis elegans” (2012):
Active and inactive are the calls of the source. No cut-off for these calls is given here.

Experiments:
Caenorhabditis elegans [1] = assay: Antioxidant activity against parquat-induced oxidative stress in wild type Caenorhabditis elegans Bristol N2 assessed as increase in survival time at 500 nM (reference value: 17.64 +/- 0.19 days); type: functional
Caenorhabditis elegans [2] = assay: Antioxidant activity against parquat-induced oxidative stress in wild type Caenorhabditis elegans Bristol N2 assessed as increase in survival time at 500 nM to 1 uM; type: functional, organism-based
How it was run: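 Age-synchronised 7-day-old adult N2 worms were placed overnight on agar plates with 40 μM FUDR and paraquat, with or without compound (50 nM, 500 nM, 1 μM), at 20 °C. Viability was scored over 20 h, with 30 worms per trial in three independent experiments. Survival was plotted as Kaplan–Meier curves.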

Caenorhabditis elegans [3] = assay: Antioxidant activity against heat-induced oxidative stress in wild type Caenorhabditis elegans Bristol N2 assessed as increase in survival time at 500 nM […] relative to control; type: functional
Caenorhabditis elegans [4] = assay: Antioxidant activity against parquat-induced oxidative stress in wild type Caenorhabditis elegans Bristol N2 assessed as increase in survival time; type: functional, organism-based
How it was run: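 Seven-day-old synchronised N2 adults, 30 worms per trial at 20 °C. Worms were placed overnight on agar containing paraquat and 40 μM FUDR, with or without test compound. Viability was scored over a 20 h period. Three independent experiments.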

Caenorhabditis elegans [5] = assay: Antioxidant activity in wild type Caenorhabditis elegans Bristol N2 assessed as decrease in oxidative stress-induced carboxymethyllysine formation by ELISA; type: functional, organism-based
How it was run: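 Protein extracts came from N2 worms treated for 7 days with or without compound, with 40 μM FUDR; protein was quantified. CML was measured by competitive ELISA on streptavidin-coated plates using biotinylated glucose-glycated BSA and an HRP-labelled mouse monoclonal anti-CML antibody.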

Caenorhabditis elegans [6] = assay: Antioxidant activity against parquat-induced oxidative stress in wild type Caenorhabditis elegans Bristol N2 assessed as increase in survival time at 1 uM (reference value: 17.64 +/- 0.19 days); type: functional
Caenorhabditis elegans [7] = assay: Antioxidant activity against parquat-induced oxidative stress in wild type Caenorhabditis elegans Bristol N2 assessed as increase in survival time at 50 nM (reference value: 17.64 +/- 0.19 days); type: functional
Caenorhabditis elegans [8] = assay: Antioxidant activity against heat-induced oxidative stress in wild type Caenorhabditis elegans Bristol N2 assessed as increase in survival time at 1 uM […] relative to control; type: functional
Caenorhabditis elegans [9] = assay: Antioxidant activity against lipid peroxidation in wild type Caenorhabditis elegans Bristol N2 assessed as decrease of malondialdehyde level; type: functional, organism-based
How it was run: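 N2 worms were kept 7 days on plates with 40 μM FUDR, with or without compound. They were washed by sucrose flotation, homogenised in Tris-HCl pH 7.9 buffer with protease inhibitors, and centrifuged. The lysate was treated with 8.1% SDS for 10 min at room temperature, then boiled 60 min with 20% acetic acid and 0.6% thiobarbituric acid, with 0.01% BHT present. A butanol:pyridine (15:1) extract was read at 532 nm against a tetramethoxypropane standard. MDA was expressed as nmol/g protein.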

Caenorhabditis elegans [10] = assay: Antioxidant activity against heat-induced oxidative stress in wild type Caenorhabditis elegans Bristol N2 assessed as increase in survival time measured for 16 hrs at 37 degC relative to control; type: functional, organism-based
Caenorhabditis elegans [11] = assay: Antioxidant activity against heat-induced oxidative stress in wild type Caenorhabditis elegans Bristol N2 assessed as increase in survival time at 50 nM […] relative to control; type: functional

With `CCSc1nn2c(=O)c(/C=N/O)c(Cl)c(C#N)c2n1-c1ccccc1` the Activity (Caenorhabditis elegans [1]) was “inactive” and the Activity (Caenorhabditis elegans [2]) was “inactive”.
With `CCSc1nn2c(=O)c(/C=N/O)c(NCC(C)C)c(C#N)c2n1-c1ccccc1` the Activity (Caenorhabditis elegans [1]) was “inactive” and the Activity (Caenorhabditis elegans [2]) was “inactive”.
In the case of `CCOC(=O)c1cc2c(=O)n3nc(SCC)n(-c4ccccc4)c3c(C#N)c2[nH]1`, the Activity (Caenorhabditis elegans [1]) was “inactive” and the Activity (Caenorhabditis elegans [2]) was “inactive”.
For `CCSc1nn2c(=O)c(C#N)c(N)c(C#N)c2n1-c1ccccc1`, the “fold change (FC)” value (Caenorhabditis elegans [3]) was 2, the Activity (Caenorhabditis elegans [4]) was “Dose-dependent effect” and the Activity (Caenorhabditis elegans [5]) was “Dose-dependent effect”. The Time (Caenorhabditis elegans [6]) was 21 days, the Time (Caenorhabditis elegans [7]) was 18 days and the Time (Caenorhabditis elegans [1]) was 19.76 days. The “fold change (FC)” value (Caenorhabditis elegans [8]) was 2.5, the Activity (Caenorhabditis elegans [9]) was “Dose-dependent effect” and the Activity (Caenorhabditis elegans [10]) was “Dose-dependent effect”. For the same compound, the “fold change (FC)” value (Caenorhabditis elegans [11]) was 1.8.
